APJ ag: agonists of human apelin receptor APJ, primary screen, CHO-K1 cells, PathHunter beta-arrestin, luminescence; P35414; 0% DMSO wells, 100% apelin; activation, % at 20 µM; hit rate 0.11% among 330,000;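 active = activation more than six SD over the plate average, tested at 20 µM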;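 also: 0% = DMSO alone and 100% = apelin-13 at 10 nM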
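Test system – PathHunter CHO-K1 APJ (AGTRL-1) beta-arrestin reporter cells · Input – 1000 cells/well · Compound – single test compound dose, 20 µM final, 1% DMSO · Times – compound stimulation 90 min at 25 °C, detection 60 min · Technique – beta-gal luminescence · Read-out basis – APJ–arrestin association signal · Control set – negative DMSO alone, positive Apelin-13 at 10 nM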
CXCR6 block: CXCR6 receptor inhibitors, primary screen, cell-based, beta-arrestin, luminescence, CHO-K1 PathHunter, 1536-well; C-X-C chemokine receptor type 6 (Homo sapiens), O00574; inhibition, % at 20 µM; hit rate 0.36% among 360,000; AID 602244, 2012; in the data active = inhibition above about 34%, passing the limit was not always enough;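 also: antagonist mode with CXCL16 agonist at 10 nM final; 0% = 10 nM CXCL16 with DMSO and 100% = unstimulated wells without agonist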
Target sequence (O00574 whole entry, looked up): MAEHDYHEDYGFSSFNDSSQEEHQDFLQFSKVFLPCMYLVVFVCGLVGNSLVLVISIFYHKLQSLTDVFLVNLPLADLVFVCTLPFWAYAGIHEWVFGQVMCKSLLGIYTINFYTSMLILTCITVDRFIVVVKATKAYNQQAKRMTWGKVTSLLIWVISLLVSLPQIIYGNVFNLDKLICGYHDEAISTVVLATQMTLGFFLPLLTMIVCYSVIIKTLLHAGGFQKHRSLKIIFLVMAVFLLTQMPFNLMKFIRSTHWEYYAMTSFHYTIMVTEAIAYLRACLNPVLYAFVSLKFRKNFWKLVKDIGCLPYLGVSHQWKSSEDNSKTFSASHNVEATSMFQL
EBI2 antag: EBI2 receptor antagonists, beta-arrestin recruitment, primary screen, cell-based, luminescence, 7a,25-OHC stimulation, uHTS; G-protein coupled receptor 183 (Homo sapiens), P32249; 7a,25-OHC stimulated; inhibition, % at 5 µM; hit rate 0.81% among 360,000; in the data active = inhibition above about 38%;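 also: enzyme fragment complementation signal reports receptor beta-arrestin coupling in cells; 0% = agonist plus DMSO wells and 100% = wells without agonist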
GAA850 FXN act: FXN promoter activators, primary screen, cell-based, luciferase luminescence, HEK293 lucGAA850; AID 540364, 2011; activation, % at 6 µM; HEK293 lucGAA850 FXN promoter luciferase reporter, 24 h; percent of 10 µM SAHA response; hit rate 0.56% among 360,000;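 active = activation above the average of all compounds screened plus 3 SD, cutoff fixed separately per campaign, cut at about 7.5% in these data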;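 also: 0% = DMSO wells and 100% = 10 µM SAHA wells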
APJ antagonist: antagonists of human apelin receptor APJ, primary screen, CHO-K1 cells, beta-arrestin complementation, luminescence. inhibition, % at 20 µM. hit rate 0.32% among 330,000. AID 2521, 2010;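 active = inhibition above about 40% at 20 µM, limit read from the data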;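 also: cells challenged with 10 nM apelin-13 agonist together with compound; plate controls were apelin-13 plus DMSO wells for no effect and DMSO wells lacking apelin-13 for full effect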
CCR6 antag: CCR6 receptor antagonists, primary screen, cell-based, CHO-K1, luminescence, beta-arrestin, uHTS | CHO-K1 CCR6 PathHunter beta-arrestin, CCL20-stimulated | hit rate 0.49% among 340,000 | AID 493098, 2011 | C-C chemokine receptor type 6 (Homo sapiens), P51684 | inhibition, % at 20 µM;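 active = compounds whose inhibition of the agonist-driven luminescence signal at 20 µM reaches about 50%, limit read from the data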;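 also: cells stimulated with CCL20 at 14 nM final; plate controls were DMSO with CCL20 for no effect and DMSO without agonist for full effect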
GAA30 counter: GAA30 FXN promoter activators, confirmation, counter-screen for GAA850 frataxin promoter activator project, cell-based, luminescence, HEK293, lucGAA30, triplicate; shares compounds with GAA850 FXN act; AID 588350, 2011; hit rate 66% among 1,900; HEK293 lucGAA30 FXN promoter luciferase, 24 h; DMSO = 0%, 5 µM ipriflavone = 100%; activation, % at 6 µM;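 active = mean activation above the mean of solvent-only control wells plus 3 SD, cut at about 22% in these data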;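 also: counterscreen of GAA850 promoter hits where activity marks nonselective or luminescence artifacts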
FXN GAA850 conf: FXN GAA850 promoter activators in reporter cells, confirmation, cell-based, luminescence, HEK293 lucGAA850, triplicate; shares compounds with GAA850 FXN act; HEK293 lucGAA850 FXN promoter luciferase reporter, 24 h; 100% = activation by SAHA; activation, % at 6 µM; hit rate 86% among 1,900; AID 588351, 2011;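 active = mean activation above a set limit taken from the primary screen, cut at about 8% in these data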;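 also: 0% = DMSO wells and 100% = 10 µM SAHA wells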
* hit, by the source's call; . = not tested or not shown. Hits are enriched below; roughly 2% of the tested compounds scored in any of these assays.

SMILES	APJ ag	CXCR6 block	EBI2 antag	GAA850 FXN act	APJ antagonist	CCR6 antag	GAA30 counter	FXN GAA850 conf
CC(C)OP(=O)(Nc1cccc2ccccc12)OC(C)C	-2	2	-6	12*	16	9	25*	12*
O=C(O)c1cc2c(s1)-c1ccccc1OC2	-1	1	5	0	-15	2	.	.
O=C(NCCCN1CCOCC1)c1cc(-c2cccs2)on1	-1	6	-14	20*	-4	13	113*	80*
O=C1[C@@H](Oc2ccccc2)[C@@H](c2cccnc2)N1c1ccccc1	.	-8	-5	-4	.	14	.	.
Clc1ccc(-c2cn3cc(Br)ccc3n2)cc1Cl	3	3	36	8.2*	-10	10	71*	22*
CCOC(=O)C1(CC)NC(c2ccc(OC)c(OC)c2)C2C(=O)N(c3cccc(C(C)=O)c3)C(=O)C21 (centres undefined)	4	1	-2	0	-12	-5	.	.
CCC(c1nnnn1-c1ccc(OC)cc1)N1CCN(C/C=C/c2ccccc2)CC1 (centres undefined)	.	-5	11	.	.	.	.	.
CCCC(=O)N1CCCC(c2cc(C(=O)NCc3ccc(F)cc3)no2)C1 (centres undefined)	.	9	7	1	.	.	.	.
COc1ccc(C2=Nn3c(nnc3C3CCCCC3)SC2)cc1OC	5	0	-2	13*	-12	-13	14	13*
CC1Cc2ccccc2N1C(=O)COc1ccc2c(c1)OCO2 (centres undefined)	1	1	-8	8.0*	4	16	79*	24*
OCCC1CN(C/C=C/c2ccco2)CCN1Cc1ccccc1 (centres undefined)	0	-4	13	2	17	2	.	.
COc1ccc2c(C)c(CCC(=O)NC3CC3)c(=O)oc2c1	-1	2	-3	0	-54	-5	.	.
CCOc1cc(CNC(C)C)c(Cl)cc1OCC(=O)NCCc1ccccc1	0	-21	-3	-8	-10	-3	.	.
Cc1ccc(Cl)cc1NC(=O)C(Cc1ccccc1)N1C(=O)C2C3CCC(C3)C2C1=O (centres undefined)	-1	2	5	15*	14	14	19	9.4*
CCCCn1c(N)c(N(CC(C)C)C(=O)CCN2C(=O)C3CC=CCC3C2=O)c(=O)[nH]c1=O (centres undefined)	.	-3	0	-1	.	.	.	.
O=C(/C=C/Sc1ccccc1)c1ccc(Cl)cc1	-5	1	21	12*	13	4	86*	58*
CCOC(=O)C1(C)CCCN1C(=O)c1csnn1 (centres undefined)	.	-1	1	-1	.	.	.	.
COc1ccc(OC)c(/C=C/C(=O)OCC(=O)N2CCN(S(=O)(=O)c3ccc(C)cc3C)CC2)c1	-1	-9	13	0	-2	5	.	.
CC(=O)c1ccccc1OCc1ccc(S(=O)(=O)Cc2ccccc2)cc1	-1	-2	20	-3	8	2	.	.
